Source: ChEMBL document CHEMBL1909611, “Identification and SAR of selective inducible nitric oxide synthase (iNOS) dimerization inhibitors” (Bioorg Med Chem Lett, 2011)

Tests used:
Type in all cases: cell-based
[1] = molecular target: T1, Nitric oxide synthase 3 (Homo sapiens) (UniProt P29474); assay: Inhibition of human eNOS expressed in HEK293 cells assessed as inhibition A23187-induced nitric oxide production at 100 uM incubated for 24 hrs measured after 18 hrs of A23187 challenge by 2,3-diaminonaphthalene assay
T1 sequence (whole entry): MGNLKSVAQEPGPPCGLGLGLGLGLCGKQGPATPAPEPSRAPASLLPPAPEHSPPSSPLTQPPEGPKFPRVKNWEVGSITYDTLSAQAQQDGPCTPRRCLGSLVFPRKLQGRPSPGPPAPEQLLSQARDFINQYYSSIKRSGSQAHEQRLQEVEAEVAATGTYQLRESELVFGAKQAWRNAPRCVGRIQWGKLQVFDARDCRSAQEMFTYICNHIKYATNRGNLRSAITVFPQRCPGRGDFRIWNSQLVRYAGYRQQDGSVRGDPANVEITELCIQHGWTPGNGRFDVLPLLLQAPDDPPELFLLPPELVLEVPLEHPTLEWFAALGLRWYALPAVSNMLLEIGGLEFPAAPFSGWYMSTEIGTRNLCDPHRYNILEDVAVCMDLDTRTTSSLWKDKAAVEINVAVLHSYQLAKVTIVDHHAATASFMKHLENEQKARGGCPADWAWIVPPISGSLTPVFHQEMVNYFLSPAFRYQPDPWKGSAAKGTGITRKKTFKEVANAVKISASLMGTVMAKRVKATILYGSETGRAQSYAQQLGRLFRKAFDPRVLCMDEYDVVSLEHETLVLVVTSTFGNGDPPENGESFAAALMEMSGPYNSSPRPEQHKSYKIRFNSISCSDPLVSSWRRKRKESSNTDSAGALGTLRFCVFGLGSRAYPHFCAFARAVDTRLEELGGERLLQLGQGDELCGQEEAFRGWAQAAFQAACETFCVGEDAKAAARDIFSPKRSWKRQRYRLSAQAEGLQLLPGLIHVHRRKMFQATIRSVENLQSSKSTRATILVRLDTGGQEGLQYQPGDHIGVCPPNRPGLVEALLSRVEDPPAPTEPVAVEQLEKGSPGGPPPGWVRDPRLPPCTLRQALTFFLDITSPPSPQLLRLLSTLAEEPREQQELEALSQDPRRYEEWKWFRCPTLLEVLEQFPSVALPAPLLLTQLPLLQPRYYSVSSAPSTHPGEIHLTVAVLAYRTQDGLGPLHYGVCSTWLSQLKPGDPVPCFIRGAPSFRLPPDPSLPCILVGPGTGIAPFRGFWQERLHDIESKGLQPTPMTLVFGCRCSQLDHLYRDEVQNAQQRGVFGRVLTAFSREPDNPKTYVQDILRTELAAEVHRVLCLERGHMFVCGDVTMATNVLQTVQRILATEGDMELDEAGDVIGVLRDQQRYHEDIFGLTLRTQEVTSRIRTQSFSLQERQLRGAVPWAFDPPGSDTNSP
Summary of the method: (§1)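 Transiently transfected cells plated at 5e5 cells/ml; compounds added immediately by pin transfer. Incubated 24 h with compound, then activated by ionophore (0.8 µM final). Fluorescence (ex 360/em 425 nm) read after raising pH with NaOH (0.12 N final). Values are mean of three experiments with SD. At 100 µM, <50% inhibition is reported as >100.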

Nitric oxide synthase 1 [2] = molecular target: T2, Nitric oxide synthase 1 (Homo sapiens, UniProt P29475); assay: Inhibition of human nNOS expressed in HEK293 cells assessed as inhibition ionomycin-induced nitric oxide production incubated for 24 hrs measured after 18 hrs of ionomycin challenge by 2,3-diaminonaphthalene assay; summary of the method: as §1
[3] = molecular target: T3, Nitric oxide synthase, inducible (Homo sapiens, UniProt P35228); assay: Inhibition of human iNOS expressed in human HEK293 cells assessed as nitrite accumulation after 18 hrs by 2,3-diaminonapthalene assay
Summary of the method: as §1, with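 “18” for “24”, “for nitrite accumulation.” for “with compound, then activated by ionophore (0.8 µM final).”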

Nitric oxide synthase 3 = molecular target: T4, Nitric oxide synthase 3 (Homo sapiens, UniProt P29474); assay: Inhibition of human eNOS expressed in HEK293 cells assessed as inhibition A23187-induced nitric oxide production incubated for 24 hrs measured after 18 hrs of A23187 challenge by 2,3-diaminonaphthalene assay; summary of the method: as §1
T4 sequence (P29474 whole entry): T1 sequence (whole entry)

[4] = molecular target: T3, Nitric oxide synthase, inducible; assay: Inhibition of human iNOS expressed in human HEK293 cells assessed as nitrite accumulation at 100 uM after 18 hrs by 2,3-diaminonapthalene assay
Summary of the method: as §1, with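 “18” for “24”, “for nitrite accumulation.” for “with compound, then activated by ionophore (0.8 µM final).”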

Nitric oxide synthase 1 [5] = molecular target: T2, Nitric oxide synthase 1; assay: Inhibition of human nNOS expressed in HEK293 cells assessed as inhibition ionomycin-induced nitric oxide production at 100 uM incubated for 24 hrs measured after 18 hrs of ionomycin challenge by 2,3-diaminonaphthalene assay; summary of the method: as §1

T2 sequence (P29475 whole entry): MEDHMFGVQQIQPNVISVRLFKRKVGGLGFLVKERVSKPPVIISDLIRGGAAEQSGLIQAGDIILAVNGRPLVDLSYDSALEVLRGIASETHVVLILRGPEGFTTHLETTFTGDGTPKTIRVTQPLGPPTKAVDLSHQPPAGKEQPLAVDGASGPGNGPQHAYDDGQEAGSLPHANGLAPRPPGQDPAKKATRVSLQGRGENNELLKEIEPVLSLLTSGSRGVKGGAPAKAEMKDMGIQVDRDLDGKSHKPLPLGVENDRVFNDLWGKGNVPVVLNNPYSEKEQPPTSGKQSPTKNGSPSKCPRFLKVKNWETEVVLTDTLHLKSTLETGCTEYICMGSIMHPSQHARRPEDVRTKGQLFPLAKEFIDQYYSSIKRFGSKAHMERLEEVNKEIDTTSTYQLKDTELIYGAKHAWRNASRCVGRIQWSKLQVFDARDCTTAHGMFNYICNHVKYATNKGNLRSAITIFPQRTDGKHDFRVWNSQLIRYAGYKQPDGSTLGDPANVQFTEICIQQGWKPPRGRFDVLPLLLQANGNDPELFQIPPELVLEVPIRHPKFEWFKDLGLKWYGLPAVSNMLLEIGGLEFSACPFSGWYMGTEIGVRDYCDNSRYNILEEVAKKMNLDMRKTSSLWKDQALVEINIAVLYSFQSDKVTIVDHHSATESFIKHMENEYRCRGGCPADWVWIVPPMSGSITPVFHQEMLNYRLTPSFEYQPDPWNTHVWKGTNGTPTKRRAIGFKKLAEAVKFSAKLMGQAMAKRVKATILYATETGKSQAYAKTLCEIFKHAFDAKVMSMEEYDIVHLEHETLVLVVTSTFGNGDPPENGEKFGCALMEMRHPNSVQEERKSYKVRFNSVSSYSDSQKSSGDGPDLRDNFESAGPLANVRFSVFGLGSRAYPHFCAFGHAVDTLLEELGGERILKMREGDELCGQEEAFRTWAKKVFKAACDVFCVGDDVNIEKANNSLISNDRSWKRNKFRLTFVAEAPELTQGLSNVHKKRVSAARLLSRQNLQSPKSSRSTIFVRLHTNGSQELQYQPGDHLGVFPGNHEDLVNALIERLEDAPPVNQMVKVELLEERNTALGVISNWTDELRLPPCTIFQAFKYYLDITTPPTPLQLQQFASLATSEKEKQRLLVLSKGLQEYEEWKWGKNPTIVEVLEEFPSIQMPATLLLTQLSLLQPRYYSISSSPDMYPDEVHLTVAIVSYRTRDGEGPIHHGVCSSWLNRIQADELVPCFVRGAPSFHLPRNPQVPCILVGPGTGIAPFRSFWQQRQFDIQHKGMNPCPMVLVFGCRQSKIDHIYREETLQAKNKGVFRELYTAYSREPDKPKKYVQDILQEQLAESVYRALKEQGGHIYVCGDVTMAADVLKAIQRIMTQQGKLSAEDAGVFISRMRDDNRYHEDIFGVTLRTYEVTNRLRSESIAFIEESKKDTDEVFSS
T3 sequence (P35228 whole entry): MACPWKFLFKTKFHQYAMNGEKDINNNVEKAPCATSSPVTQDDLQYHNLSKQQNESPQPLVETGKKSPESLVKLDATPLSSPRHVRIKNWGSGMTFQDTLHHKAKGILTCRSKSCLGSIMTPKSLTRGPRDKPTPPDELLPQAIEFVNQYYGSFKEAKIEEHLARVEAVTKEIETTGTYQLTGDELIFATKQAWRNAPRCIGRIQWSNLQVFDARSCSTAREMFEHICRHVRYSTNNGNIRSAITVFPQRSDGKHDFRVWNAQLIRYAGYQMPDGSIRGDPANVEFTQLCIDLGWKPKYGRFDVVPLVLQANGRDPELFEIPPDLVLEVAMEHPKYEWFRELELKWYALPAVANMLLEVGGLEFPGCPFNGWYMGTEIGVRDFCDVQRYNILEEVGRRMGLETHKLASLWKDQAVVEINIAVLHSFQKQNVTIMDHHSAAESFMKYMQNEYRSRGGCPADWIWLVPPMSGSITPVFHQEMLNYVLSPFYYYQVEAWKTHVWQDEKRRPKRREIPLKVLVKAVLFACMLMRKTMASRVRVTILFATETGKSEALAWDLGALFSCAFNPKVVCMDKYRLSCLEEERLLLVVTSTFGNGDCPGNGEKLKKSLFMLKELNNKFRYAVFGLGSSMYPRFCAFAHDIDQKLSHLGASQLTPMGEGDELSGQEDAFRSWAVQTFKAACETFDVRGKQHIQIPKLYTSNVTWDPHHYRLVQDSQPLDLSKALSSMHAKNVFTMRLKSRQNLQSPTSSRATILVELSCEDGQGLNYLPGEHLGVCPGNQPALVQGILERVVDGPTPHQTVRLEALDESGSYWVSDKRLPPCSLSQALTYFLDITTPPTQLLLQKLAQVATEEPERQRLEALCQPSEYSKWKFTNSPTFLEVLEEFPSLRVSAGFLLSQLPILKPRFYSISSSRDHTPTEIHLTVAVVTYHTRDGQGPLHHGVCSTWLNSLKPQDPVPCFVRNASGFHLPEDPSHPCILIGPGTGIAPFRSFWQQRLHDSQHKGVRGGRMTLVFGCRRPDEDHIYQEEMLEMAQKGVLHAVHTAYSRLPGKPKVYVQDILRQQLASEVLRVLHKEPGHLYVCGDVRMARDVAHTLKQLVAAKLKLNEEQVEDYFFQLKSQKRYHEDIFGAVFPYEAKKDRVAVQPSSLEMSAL

| inhibition [1] [%] | EC50 (Nitric oxide synthase 1 [2]) [µM] | EC50 [3] [µM] | EC50 (Nitric oxide synthase 3) [µM] | inhibition [4] [%] | inhibition (Nitric oxide synthase 1 [5]) [%] | SMILES |
| --- | --- | --- | --- | --- | --- | --- |
| < 50 | 6.8 | 0.163 | > 100 |  |  | CN(C)c1ccc(CN(CCCNCc2ccc3c(c2)OCO3)c2nc(-n3ccnc3)ns2)cc1 |
| < 50 | 0.48 | 0.005 | > 100 |  |  | c1cncc(CN(CCCNCc2ccc3c(c2)OCO3)c2nc(-n3ccnc3)ns2)c1 |
| < 50 | 2.3 | 0.009 | > 100 |  |  | CCCN(CCCNCc1ccc2c(c1)OCO2)c1nc(-n2ccnc2)ns1 |
| < 50 | > 100 | > 100 | > 100 | < 50 | < 50 | CN(CCCNCc1ccc(F)c(F)c1)c1nc(-n2ccnc2)ns1 |
| < 50 | > 100 | 0.76 | > 100 |  | < 50 | COc1ccc(CNCCCN(C)c2nc(-n3ccnc3)ns2)cc1OC |
| < 50 | 7.2 | 0.012 | > 100 |  |  | N#CCN(CCCNCc1ccc2c(c1)OCO2)c1nc(-n2ccnc2)ns1 |
| < 50 | > 100 | 0.293 | > 100 |  | < 50 | Cc1cc(CNC(=O)CNCc2ccc3c(c2)OCO3)nc(-n2ccnc2)n1 |
| < 50 | 2.1 | 0.014 | > 100 |  |  | c1coc(CN(CCCNCc2ccc3c(c2)OCO3)c2nc(-n3ccnc3)ns2)c1 |
| < 50 | > 100 | 0.29 | > 100 |  | < 50 | Cc1cc(C(C)NCCOCc2ccc3c(c2)OCO3)nc(-n2ccnc2)n1 (centres undefined) |
| < 50 | 18 | 0.071 | > 100 |  |  | Cn1cnc(CN(CCCNCc2ccc3c(c2)OCO3)c2nc(-n3ccnc3)ns2)c1 |
| < 50 | > 100 | 0.08 | > 100 |  | < 50 | CN(C)C(=O)CN(CCCNCc1ccc2c(c1)OCO2)c1nc(-n2ccnc2)ns1 |
| < 50 | 24 | 0.048 | > 100 |  |  | CN(CCCNCc1ccc2c(c1)OCCO2)c1nc(-n2ccnc2)ns1 |
| < 50 | 11 | 0.081 | > 100 |  |  | NC(=O)CN(CCCNCc1ccc2c(c1)OCO2)c1nc(-n2ccnc2)ns1 |
| < 50 | > 100 | 0.014 | > 100 |  | < 50 | Cc1cc(CNC(=O)NCCc2ccc3c(c2)OCO3)nc(-n2ccnc2)n1 |
| < 50 | > 100 | 0.36 | > 100 |  | < 50 | COc1ccc(CNCCCN(C)c2nc(-n3ccnc3)ns2)cc1 |
| < 50 | > 100 | 6.3 | > 100 |  | < 50 | CN(CCCNC(=O)c1ccc2c(c1)OCO2)c1nc(-n2ccnc2)ns1 |

Continued, compound first:

| SMILES | inhibition [1] [%] | EC50 (Nitric oxide synthase 1 [2]) [µM] | EC50 [3] [µM] | EC50 (Nitric oxide synthase 3) [µM] | inhibition [4] [%] | inhibition (Nitric oxide synthase 1 [5]) [%] |
| --- | --- | --- | --- | --- | --- | --- |
| CN(CCCNCCc1ccc2c(c1)OCO2)c1nc(-n2ccnc2)ns1 | < 50 | 47 | 0.23 | > 100 |  |  |
| Oc1ccc(CN(CCCNCc2ccc3c(c2)OCO3)c2nc(-n3ccnc3)ns2)cc1 | < 50 | 11 | 0.042 | > 100 |  |  |
| Cc1cc(C(C)NCCN(C)Cc2ccc3c(c2)OCO3)nc(-n2ccnc2)n1 (centres undefined) | < 50 | 6 | 0.029 | > 100 |  |  |
| Cc1cc(C2CCCN2C(=O)CNCc2ccc3c(c2)OCO3)nc(-n2ccnc2)n1 (centres undefined) | < 50 | 6.6 | 0.03 | > 100 |  |  |
| c1cn(-c2nsc(N(CCCNCc3ccc4c(c3)OCO4)Cc3nnn[nH]3)n2)cn1 | < 50 | > 100 | 4 | > 100 |  | < 50 |
| Cc1cc(-c2cccn2CCN(C)Cc2ccc3c(c2)OCO3)nc(-n2ccnc2)n1 | < 50 | > 100 | 1.8 | > 100 |  | < 50 |
| CNC(=O)CN(CCCNCc1ccc2c(c1)OCO2)c1nc(-n2ccnc2)ns1 | < 50 | 7.2 | 0.059 | > 100 |  |  |
| c1cn(-c2nsc(N(CCCNCc3ccc4c(c3)OCO4)C3CC3)n2)cn1 | < 50 | 36 | 0.056 | > 100 |  |  |
| CN(CCCNCc1ccc2[nH]ccc2c1)c1nc(-n2ccnc2)ns1 | < 50 | > 100 | > 100 | > 100 | < 50 | < 50 |
| Cc1cc(C2CCCN2CC(=O)NCc2ccc3c(c2)OCO3)nc(-n2ccnc2)n1 (centres undefined) | < 50 | 9.5 | 0.036 | > 100 |  |  |
| CN(CCCNCc1ccc2c(c1)OC(F)(F)O2)c1nc(-n2ccnc2)ns1 | < 50 | > 100 | 8.9 | > 100 |  | < 50 |
| Cc1cc(C2CCCN2C(=O)NCCc2ccc3c(c2)OCO3)nc(-n2ccnc2)n1 (centres undefined) | < 50 | 2.7 | 0.009 | > 100 |  |  |
| CCOC(=O)CN(CCCNCc1ccc2c(c1)OCO2)c1nc(-n2ccnc2)ns1 | < 50 | 7.6 | 0.034 | > 100 |  |  |
| Cc1cc(CCCCNCc2ccc3c(c2)OCO3)nc(-n2ccnc2)n1 | < 50 | > 100 | 0.02 | > 100 |  | < 50 |
| c1csc(CN(CCCNCc2ccc3c(c2)OCO3)c2nc(-n3ccnc3)ns2)c1 | < 50 | 0.69 | 0.009 | > 100 |  |  |
| Cc1cc(C(=O)NCCN(C)Cc2ccc3c(c2)OCO3)nc(-n2ccnc2)n1 | < 50 | > 100 | > 100 | > 100 | < 50 | < 50 |
| c1cn(-c2nsc(N(CCCNCc3ccc4c(c3)OCO4)Cc3nccs3)n2)cn1 | < 50 | 0.31 | 0.006 | > 100 |  |  |
| c1cn(-c2nsc(N(CCCNCc3ccc4c(c3)OCO4)Cc3ccc4occc4c3)n2)cn1 | < 50 | 7.9 | 0.09 | > 100 |  |  |
| Cc1cc(C2CCCN2CCN(C)Cc2ccc3c(c2)OCO3)nc(-n2ccnc2)n1 (centres undefined) | < 50 | 3.9 | 0.004 | > 100 |  |  |
| CN(CCCNCc1ccncc1)c1nc(-n2ccnc2)ns1 | < 50 | > 100 | > 100 | > 100 | < 50 | < 50 |
| O=C(O)CN(CCCNCc1ccc2c(c1)OCO2)c1nc(-n2ccnc2)ns1 | < 50 | > 100 | > 100 | > 100 | < 50 | < 50 |
